Experiment [1] in a line: inhibitors of TNFa-induced NFkB p65 translocation, primary screen, imaging, HUVEC, MLSMR starter and 10KST1 sets (AID 438;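 active means inhibition above 20% together with a positive visual image hit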;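 further: compound added about 3h40 before a 20 min TNFalpha stimulation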;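 on inhibition: signal is the nuclear over cytoplasmic p65 intensity ratio per well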). As to conditions: HUVEC TNFa-induced p65 nuclear translocation; cell count: measured here: nuclei count (cytotoxicity indicator), at 2.08 µM; inhibition: at 2 µM, stronger effect = higher value, 0% TNFa-plus-vehicle, 100% no-TNFa wells.
The nature of experiment [2]: inhibitors of mutant huntingtin aggregation, primary screen, imaging, exon1htt(103Q)mCFP cells, high-content imaging (AID 483;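 active means visual image review flags a hit and inhibition of aggregation exceeds 20%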;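 further: compound exposure lasted 3 days before fixation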;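 on nuclei count: percent of the per-plate median nuclei count of sample wells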). As to conditions: exon1htt(103Q)mCFP cell line, aggregate imaging, at 2 µM; inhibition of aggregation: stronger effect = higher value; nuclei count: measured here: cell count, toxicity.
Experiment [3] in a line: inhibitors of E-selectin induction by TNFa, primary screen, imaging, HUVEC, immunofluorescence, MLSMR starter and 10KST1 sets (AID 487;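 active means visually confirmed hit in the image check and inhibition above 20%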;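 on inhibition: signal is fraction of cell area covered by stained E-selectin grains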;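 on nuclei count: 100% = median nuclei count of all wells on the same plate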). The conditions noted are these: HUVEC TNFalpha-induced E-selectin immunofluorescence imaging, at 2 µM; inhibition: stronger effect = higher value; nuclei count: measured here: cell number, toxicity.
Experiment [4] addresses Voltage-gated potassium channel subunit beta-2 (Rattus norvegicus) (UniProt P62483). The experiment can be described thus: KvBeta enzyme negative modulators, primary screen, biochemical, NADPH fluorescence (AID 622).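 Further: slope of raw intensity against log time taken from 70 to 1610 s.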 As to conditions: recombinant KvBeta, 4-cyanobenzaldehyde reduction, at 10 µM, stronger effect = higher value.
For experiment [5] the target is unchanged. Kind of experiment: KvBeta positive modulators, primary screen, biochemical, NADPH fluorescence (AID 623;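 active means NADPH fluorescence slope more negative than the mean of all samples by about 3 SD, 99.7% confidence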;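 further: fluorescence intensity change per second fitted from 20 to 320 s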). As to conditions: Recombinant KvBeta, NADPH fluorescence decrease slope, 10 min; at 10 µM; stronger effect = lower value.
Experiment [6] deals with Muscarinic acetylcholine receptor M4 (Homo sapiens) (UniProt P08173). The experiment can be described thus: compounds altering M4/GIRK thallium flux, either direction, primary screen, M4 allosteric agonist project, cell-based, HEK293 M4/GIRK, BTC-AM (AID 625;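 active means fluorescence slope after compound addition differing from the mean of all tested samples at 99.7% confidence, mostly higher but some lower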;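 further: thallium influx through GIRK channels coupled to M4 in HEK293 cells with BTC-AM dye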). As to conditions: at 10 µM, actives lie on both sides. In short, it runs like this: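 Material – HEK293 cells with M4 receptor and GIRK channels · Buffer or medium – pH 7.3 thallium assay buffer · Doses – one dose, 10 µM final · Timing – cells overnight at 37 °C, BTC-AM loading 1 h, reads 2 min total · Measured by – kinetic fluorescence with BTC-AM dye · Controls – carbachol and DMSO controls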

Experiment [7] in a line: inhibitors of Sendai virus-induced IRF3 signaling, primary screen, TLR/RLR signaling modifier project, cell-based, Sendai virus stimulus, luciferase, 10K MLSCN set (AID 602276;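 active means inhibition at or above 50% at 10 µM; inactive means inhibition below 50%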;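 further: firefly luciferase from ISG56 promoter only with Renilla not read in this screen; 0% = Sendai virus plus DMSO and 100% = medium plus DMSO without virus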). As to conditions: HEK293 RL24 IRF3 luciferase reporter, at 10 µM, stronger effect = higher value. (In general: In a reporter assay the amount or activity of a reporter protein is the signal.)
Experiment [8] is described as follows: inhibitors of poly I:C-induced TLR3 signaling, primary screen, cell-based, poly I:C stimulus, luciferase, 10K MLSCN set (AID 602277;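 active means inhibition of the reporter signal at or above 50%; inactive means inhibition below 50%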). The conditions noted are these: HEK293-TLR3 RL24 IRF3 luciferase reporter, at 10 µM, stronger effect = higher value.

The source made the active and inactive calls.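 How the source made its calls, unless noted: active means fluorescence slope higher than the sample average by over 3 SD (cut at about -0.22 in these data, passing the limit was not always enough); inactive means the rest.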

Sequence of Muscarinic acetylcholine receptor M4 (Homo sapiens) (P08173 whole entry, looked up): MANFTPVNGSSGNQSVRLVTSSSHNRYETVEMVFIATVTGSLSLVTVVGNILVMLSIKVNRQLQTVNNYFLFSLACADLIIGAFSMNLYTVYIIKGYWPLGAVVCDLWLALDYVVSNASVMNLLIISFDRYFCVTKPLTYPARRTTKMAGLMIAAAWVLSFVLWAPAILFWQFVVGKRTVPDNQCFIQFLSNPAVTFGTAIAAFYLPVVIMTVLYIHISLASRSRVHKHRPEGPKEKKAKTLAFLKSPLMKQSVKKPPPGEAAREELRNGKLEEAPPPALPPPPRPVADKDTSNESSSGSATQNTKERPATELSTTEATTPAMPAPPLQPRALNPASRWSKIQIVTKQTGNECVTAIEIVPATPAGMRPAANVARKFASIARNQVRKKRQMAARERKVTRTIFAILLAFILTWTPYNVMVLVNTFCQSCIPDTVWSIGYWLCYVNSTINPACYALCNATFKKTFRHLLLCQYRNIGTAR
Sequence of Voltage-gated potassium channel subunit beta-2 (Rattus norvegicus) (P62483 whole entry, looked up): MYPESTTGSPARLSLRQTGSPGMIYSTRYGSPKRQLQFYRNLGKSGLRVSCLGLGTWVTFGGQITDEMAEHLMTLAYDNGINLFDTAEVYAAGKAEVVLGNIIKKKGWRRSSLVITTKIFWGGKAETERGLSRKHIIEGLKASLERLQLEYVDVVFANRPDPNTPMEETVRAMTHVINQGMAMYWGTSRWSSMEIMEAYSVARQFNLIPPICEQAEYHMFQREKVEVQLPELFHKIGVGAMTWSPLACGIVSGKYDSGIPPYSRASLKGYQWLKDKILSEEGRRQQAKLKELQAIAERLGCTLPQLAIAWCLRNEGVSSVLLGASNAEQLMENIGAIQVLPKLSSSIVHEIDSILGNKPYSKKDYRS

With `CCCCCCNC(=O)Cc1c(O)c2ccccc2[nH]c1=O`, in experiment [1], the cell count was 342. Further, the inhibition (as a rule, the relative decrease from the control value, in per cent) in experiment [1] is 3.2% (inactive); in experiment [3], 20.8% (inactive); in experiment [7], 9.96% (inactive); in experiment [8] it was 16.8% (inactive). Besides, in experiment [2], the inhibition of aggregation is -12.8% (inactive). Further, the results for the nuclei count in experiment [2] and in experiment [3] were 122% and 103%, respectively. For the same compound, the fluorescence slope in experiment [4] is -0.354 (inactive); in experiment [6], 0.0051 (inactive). For the same compound, in experiment [5], the NADPH fluorescence slope is -5.1e-05 (inactive).

`CCOc1ccc(-c2nnc(N(CC)C(=O)C3CCC3)s2)cc1`: the cell count in experiment [1] turned out to be 440. Further, the inhibition is 9.7% (inactive) in experiment [1], -32% (inactive) in experiment [3], -19.2% (inactive) in experiment [7] and -80.4% (inactive) in experiment [8]. In addition, the inhibition of aggregation in experiment [2] is 3.2% (inactive). Moreover, the nuclei count in experiment [2] worked out at 103%; in experiment [3] it was 111%. The fluorescence slope was -0.461 (inactive) in experiment [4] and 0.00526 (inactive) in experiment [6]. In addition, in experiment [5], the NADPH fluorescence slope is 2e-05 (inactive).

Turning to `CCn1c(CNc2ccc(C)cc2)nnc1SCC(=O)NCc1ccccc1`, in experiment [1], the cell count is 648. Besides, the inhibition in experiment [1] is 13.4% (inactive); in experiment [3] it was -45% (inactive); in experiment [7] it was -9.51% (inactive); in experiment [8], -4.1% (inactive). Moreover, in experiment [2], the inhibition of aggregation is 5.4% (inactive). For the same compound, the nuclei count is 81.4% in experiment [2] and 115% in experiment [3]. The figures for the fluorescence slope in experiment [4] and in experiment [6] were -0.486 (inactive) and 0.00606 (inactive), respectively. Moreover, the NADPH fluorescence slope in experiment [5] is 0.000173 (inactive).

Turning to `Cc1nc(SCC(=O)c2c[nH]c3ccccc23)n[nH]1`, in experiment [1], the cell count was determined as 339. Moreover, the inhibition in experiment [1] is -6.5% (inactive); in experiment [3] it was -81.8% (inactive); in experiment [7], 17.1% (inactive); in experiment [8], 14.3% (inactive). Besides, in experiment [2], the inhibition of aggregation is -7.8% (inactive). The nuclei count is 103% in experiment [2] and 76.3% in experiment [3]. Further, the fluorescence slope in experiment [4] is -0.472 (inactive); in experiment [6], 0.00544 (inactive). The NADPH fluorescence slope in experiment [5] was -6.1e-05 (inactive).

`O=C(Nc1nc2ccc(S(=O)(=O)N3CCCC3)cc2s1)C1CCCO1` (centres undefined): the cell count in experiment [1] turned out to be 504. Moreover, the inhibition in experiment [1] was -12.6% (inactive); in experiment [3] it was 28.1% (inactive); in experiment [7], 14.9% (inactive); in experiment [8] it was 15.2% (inactive). In addition, in experiment [2], the inhibition of aggregation is -7.9% (inactive). For the same compound, the nuclei count in experiment [2] is 55.6%; in experiment [3] it was 93.1%. In addition, the fluorescence slope in experiment [4] was -0.455 (inactive); in experiment [6], 0.00425 (inactive). Moreover, the NADPH fluorescence slope in experiment [5] is -4.6e-05 (inactive).

Turning to `Cc1cc(C)c(NC(=O)C2CCCN2CCO)c(C)c1` (centres undefined), in experiment [1], the cell count turned out to be 553. Moreover, the inhibition was -0.3% (inactive) in experiment [1], -4.2% (inactive) in experiment [3], -8.07% (inactive) in experiment [7] and -8.13% (inactive) in experiment [8]. Also, the inhibition of aggregation in experiment [2] was -3.4% (inactive). For the same compound, the nuclei count in experiment [2] is 92.5%; in experiment [3] it was 84.4%. For the same compound, the fluorescence slope is -0.514 (inactive) in experiment [4] and 0.00468 (inactive) in experiment [6]. Also, the NADPH fluorescence slope in experiment [5] was -6.1e-05 (inactive).

For the compound `O=C(NCc1ccco1)c1cc2n(n1)C(C(F)(F)F)CC(c1ccc(F)cc1)N2` (centres undefined), the cell count in experiment [1] was found to be 405. Further, the inhibition in experiment [1] is 6.5% (inactive); in experiment [3], 8.6% (inactive); in experiment [7] it was 3.11% (inactive); in experiment [8] it was 12.1% (inactive). In addition, in experiment [2], the inhibition of aggregation was -12.7% (inactive). In addition, the nuclei count in experiment [2] stood at 109%; in experiment [3], 103%. Also, the fluorescence slope was -0.557 (inactive) in experiment [4] and 0.00537 (inactive) in experiment [6]. Further, the NADPH fluorescence slope in experiment [5] was -7.3e-06 (inactive).

For `CCn1c(=O)cc(SCC(=O)N2CCN(C3CCCCC3)CC2)c2ccccc21`, the cell count in experiment [1] stood at 417. For the same compound, the inhibition in experiment [1] was -5.2% (inactive); in experiment [3], -69.8% (inactive); in experiment [7], 8.4% (inactive); in experiment [8] it was 65.5% (active). Moreover, the inhibition of aggregation in experiment [2] was -6.7% (inactive). The nuclei count in experiment [2] worked out at 131%; in experiment [3], 108%. Moreover, the fluorescence slope in experiment [4] was -0.565 (inactive); in experiment [6], 0.0055 (inactive). For the same compound, the NADPH fluorescence slope in experiment [5] was 1.7e-06 (inactive).

As for `CSc1cccc(NC(=O)C2CCN(S(C)(=O)=O)CC2)c1`, the cell count in experiment [1] was determined as 248. Further, the inhibition is 3.5% (inactive) in experiment [1], -296% (inactive) in experiment [3], 13.5% (inactive) in experiment [7] and 13.6% (inactive) in experiment [8]. In experiment [2], the inhibition of aggregation is 16.4% (inactive). In addition, the figures for the nuclei count in experiment [2] and in experiment [3] were 80.7% and 120%, respectively. Besides, the fluorescence slope is -0.438 (inactive) in experiment [4] and 0.00544 (inactive) in experiment [6]. The NADPH fluorescence slope in experiment [5] is 3.2e-05 (inactive).

Regarding `CC(C(=O)N1CC2(C)CC1CC(C)(C)C2)N1C(=O)c2ccccc2C1=O` (centres undefined), the cell count in experiment [1] stood at 239. The inhibition in experiment [1] was 5.1% (inactive); in experiment [3] it was -114% (inactive); in experiment [7] it was 20.7% (inactive); in experiment [8], 17.3% (inactive). Moreover, in experiment [2], the inhibition of aggregation was 14.3% (inactive). Moreover, the nuclei count in experiment [2] is 99.8%; in experiment [3], 95.5%. The fluorescence slope is -0.504 (inactive) in experiment [4] and 0.00376 (inactive) in experiment [6]. In experiment [5], the NADPH fluorescence slope is -5.6e-05 (inactive).

Turning to `CCOC(=O)C1CCN(C(=O)Nc2ccc3snnc3c2)CC1`, the cell count in experiment [1] amounted to 408. Moreover, the inhibition in experiment [1] is 5.7% (inactive); in experiment [3] it was -38.5% (inactive); in experiment [7], 13.9% (inactive); in experiment [8], 10.8% (inactive). Besides, the inhibition of aggregation in experiment [2] was 5% (inactive). In addition, the results for the nuclei count in experiment [2] and in experiment [3] were 89.8% and 107%, respectively. Moreover, the fluorescence slope in experiment [4] was -0.206 (inactive); in experiment [6] it was 0.00565 (inactive). For the same compound, the NADPH fluorescence slope in experiment [5] was -2.9e-05 (inactive).

For `CCOC(=O)c1sc(C)c2c(=O)n(CC)nnc12`, the cell count in experiment [1] came to 304. In addition, the inhibition in experiment [1] was 0.8% (inactive); in experiment [3], -56% (inactive); in experiment [7], 6.72% (inactive); in experiment [8], 4.72% (inactive). Besides, the inhibition of aggregation in experiment [2] was -14.4% (inactive). Further, the nuclei count worked out at 102% in experiment [2] and 109% in experiment [3]. Besides, the fluorescence slope in experiment [4] is -0.523 (inactive); in experiment [6], 0.00361 (inactive). Moreover, in experiment [5], the NADPH fluorescence slope was -2.3e-06 (inactive).

Take `COc1cc(C(N)=O)ccc1OCc1ccccc1`: in experiment [1], the cell count was determined as 364. Further, the inhibition in experiment [1] is 14% (inactive); in experiment [3], -51.6% (inactive); in experiment [7] it was -12.9% (inactive); in experiment [8] it was -32.5% (inactive). Besides, in experiment [2], the inhibition of aggregation was -5.1% (inactive). Further, the nuclei count was found to be 107% in experiment [2] and 110% in experiment [3]. Moreover, the figures for the fluorescence slope in experiment [4] and in experiment [6] were -0.472 (inactive) and 0.00562 (inactive), respectively. In addition, the NADPH fluorescence slope in experiment [5] is -7.2e-06 (inactive).

For the compound `CCN(CC)C(=O)C1=C(C)NC(=O)NC1c1c(F)cccc1Cl` (centres undefined), the cell count in experiment [1] is 410. Further, the inhibition in experiment [1] is -7.5% (inactive); in experiment [3] it was -73.9% (inactive); in experiment [7], 7.67% (inactive); in experiment [8], 10.6% (inactive). In addition, in experiment [2], the inhibition of aggregation is -3.7% (inactive). The results for the nuclei count in experiment [2] and in experiment [3] were 116% and 122%, respectively. The fluorescence slope in experiment [4] was -0.521 (inactive); in experiment [6], 0.00392 (inactive). Besides, the NADPH fluorescence slope in experiment [5] is -0.000194 (inactive).

The values above are taken from PubChem BioAssay.
